Compound activity as filed in PubChem.
PglD DTNB: PglD (C. jejuni) enzyme inhibition; purified PglD enzyme, DTNB colorimetric CoA detection; inhibition, % at 12.5 µM; hit rate 0.098% among 360,000; AID 602405; in the data active = inhibition above about 16%, passing the limit was not always enough
PGC1a acetyl inh: PGC1a acetylation modulation, inhibitor mode. inhibition, % at 15.6 µM. U2OS PGC1a acetylation, AlphaScreen anti-acetyl-lysine; with virally co-expressed GCN5 acetyltransferase. AID 651687. hit rate 0.17% among 350,000;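 active = every replicate shows inhibition of at least 40%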;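 also: 0% = neutral control wells and 100% = positive control wells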
Ecoli rRNA inh: inhibits bacterial ribosomal RNA function over humanized ribosomes; E. coli WT GFP vs humanized-ribosome RFP mutants, fluorescence, 24 h; hits give low values; DMSO median 0, no signal -100; GFP signal change (wild-type ribosome), % (no concentration beside the values); hit rate 1.6% among 350,000; AID 720706;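 active = significant combined selectivity score with lowered wild-type GFP, culture density cut under 30%, mutant RFP and density less affected; inactive = any of these conditions unmet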
FGF22 binding: FGF22 (human) thermal shift binding. Q9HCT0. recombinant FGF22 thermal shift, SYPRO orange fluorescence; percent of sucrose octasulfate shift, DMSO zero. activity (Tm shift, normalised), % at 9.99 µM. hit rate 1.5% among 340,000. AID 651658;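 active = mean Tm shift, scaled 0 neutral to 100 positive control, at about 1.3% or above, every replicate too, limit read from the data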
Target sequence (Q9HCT0 whole entry, looked up): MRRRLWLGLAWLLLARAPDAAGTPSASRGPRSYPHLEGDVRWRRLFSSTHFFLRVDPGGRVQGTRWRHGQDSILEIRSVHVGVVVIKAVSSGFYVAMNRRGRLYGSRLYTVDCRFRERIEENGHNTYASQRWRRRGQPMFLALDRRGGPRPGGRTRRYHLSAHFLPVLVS
Cneo AK release: Cryptococcus neoformans lysis via adenylate kinase release; C. neoformans lysis, adenylate kinase release luminescence, 4 h; normalised: neutral wells 0, clomiphene wells 100; hit rate 0.2% among 360,000; lysis activity, % at 15 µM; AID 651654;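 active = mean lysis activity across replicates of at least 80%, whatever share of replicates individually reach that level; inactive = mean lysis activity below 80%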
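Material – Cryptococcus neoformans yeast cells · Quantity – 5 × 10^6 yeast cells/mL · Buffer or medium – YPD medium · Compound – single dose · Timing – 4 h static compound exposure, 37 °C, read 1 h post-reagent · Signal – adenylate kinase release luminescence · Read-out basis – lysis from increased AK signal · Benchmarks – Clomiphene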
Vif inh: inhibitors of HIV Vif; HEK293T cells, Vif self-association by quenched fluorescence, imaging, 24 h; inhibition, % at 7.49 µM; hit rate 0.35% among 340,000; AID 602346; in the data active = inhibition above about 50%, passing the limit was not always enough
Numbers without * were called inactive; . = no result given. The list is not random: actives were taken first. Their share in the collection is about 2.9%.

SMILES	PglD DTNB	PGC1a acetyl inh	Ecoli rRNA inh	FGF22 binding	Cneo AK release	Vif inh
Cn1c(=O)c2cc(NC(=S)NCc3ccccc3F)ccc2n1Cc1ccccc1	.	-5	4	0	2	-8
C[C@@H]1CN([C@@H](C)CO)C(=O)c2cc(C#CC3CC3)cnc2O[C@H]1CN(C)C(=O)CC1CC1	-4	-4	6	0	-5	.
Cc1noc(C)c1NC(=O)N(C)C[C@@H]1Oc2ccc(NC(=O)c3ccncc3)cc2CC(=O)N([C@@H](C)CO)C[C@H]1C	-2	9	8	0	-2	.
CC(=O)N(C)C[C@H]1Oc2ccc(NS(C)(=O)=O)cc2CC(=O)N(C)C[C@@H]1C	.	.	1	.	.	.
Cc1cc(Cl)n2ncc(-c3ccccc3)c2n1	-10	-1	-33*	0	-11	0
O=C(Nc1ccc2ccccc2c1)c1cccc([N+](=O)[O-])c1	-2	5	2	0	18	-8
CCC(=O)N1[C@@H]2Cn3c(cccc3=O)[C@H]1[C@@H](C(=O)NCc1ccccc1)[C@@H]2CO	0	.	2	0	99*	.
CO[C@H](CN(C)Cc1ccc2c(c1)OCO2)[C@@H](C)CN(C(=O)c1ccccc1)[C@@H](C)CO	-1	1	4	0	104*	.
CNC[C@H]1OCCCC[C@@H](C)Oc2ccc(NC(=O)Nc3ccccc3)cc2C(=O)N([C@@H](C)CO)C[C@H]1C	-2	0	-2	-1	3	.
Cc1nc2cc(NC(=O)C3COc4ccccc4O3)ccc2s1 (configuration not stated)	-3	-2	.	43*	1	27
C[C@@H]1CN([C@H](C)CO)C(=O)Cc2cc(NS(C)(=O)=O)ccc2O[C@H]1CN(C)Cc1ccc(C(=O)O)cc1	1	-3	4	1	-3	.
Clc1ccc(Cn2cnc3ccccc32)cc1	-3	-9	-42	43*	1	-1
COc1ccccc1-c1cnc2c(c1)C(=O)N([C@@H](C)CO)C[C@H](C)[C@H](CN(C)Cc1cncnc1)O2	0	1	1	0	-1	.
CCOc1ccc(-c2nnc3n2N=C(c2ccc(OC)cc2)CS3)cc1	-2	10	.	.	2	50*
O=C(COc1ccccc1Cl)Nc1ccccc1C(=O)Nc1cccc(C(=O)O)c1	-3	-15	-29*	0	-6	3
CO[C@H]1CN(C)C(=O)c2cc(NS(=O)(=O)CC(F)(F)F)ccc2OC[C@H](C)N(Cc2nccs2)C[C@H]1C	0	18	-3	1	46	.
CO[C@@H]1CN(C)C(=O)c2cc(NC(C)=O)ccc2OC[C@@H](C)N(C(=O)C2CCC2)C[C@@H]1C	3	.	1	0	-1	.
CCCCCCC(C)OC(=O)Nc1cccc2ccccc12 (configuration not stated)	-5	.	1	0	2	-6
COC(=O)/C(=C/Nc1cccc2ccccc12)[N+](=O)[O-]	.	2	-21*	0	.	-5
CC(=O)c1cccc(NC(=O)NC2CC3CCCC(C2)N3CC(C)C)c1 (configuration not stated)	-3	6	.	.	2	54*
CCCN1C[C@H](C)[C@H](OC)CN(C)C(=O)c2cc(NC(=O)c3ccno3)ccc2OC[C@H]1C	2	2	4	.	0	.
O=S(=O)(Cc1ccccc1)N1CCCCN2[C@H](CO)[C@@H](c3ccc(C#Cc4ccccc4)cc3)[C@@H]2C1	1	-9	6	0	2	.
OC1CCN(c2c3c(nc4cc(-c5cccc(F)c5)nn24)CCCC3)CC1	4	-1	-19*	0	-1	-3
O=C(c1cc[n+]([O-])cc1)N1CCc2c([nH]c3ccccc23)C1c1ccccc1Cl (configuration not stated)	-1	1	-30*	0	-1	-2
Cc1ccc(S(=O)(=O)N2CCOC2CNC(=O)C(=O)NCCc2c[nH]c3ccccc23)cc1 (configuration not stated)	.	.	-22	44*	.	-1
CN(C)CCN(C(=O)c1ccc2c(c1)CCCC2)c1nc2c(F)cccc2s1	3	.	-18*	0	-2	-8
Cc1noc(C)c1NC(=O)N(C)C[C@@H]1Oc2ccc(NC(=O)CCCCCC(=O)Nc3ccccc3N)cc2CC(=O)N([C@H](C)CO)C[C@@H]1C	1	2	3	0	2	.
